# Measurements gathered from unrelated publications.
# Compare with care: the assays were run in different laboratories.
SMILES,organism,test,test system,conditions,quantity,result
CNCCc1ccc(Oc2ccc(-c3noc(-c4ccc(O)cc4)n3)cc2)cc1.Cl,Enterococcus faecium,"microbial growth, broth dilution",,24 h,MIC,4 µg/mL
CC(=O)Nc1cccc(-n2c(/C=C/c3ccc(F)cc3)nc3ccccc3c2=O)c1,Enterococcus faecium,"microbial growth, broth dilution",NCTC7171,,MIC,> 128 µg/mL
CCCN(CCS(C)(=O)=O)Cc1ccc(-c2ccc3ncnc(Nc4ccc(OCc5cccc(F)c5)c(Cl)c4)c3c2)o1,Trypanosoma brucei,parasite growth,,,EC50,2000 nM
C[C@@H]1[C@H](O)[C@@H](C)/C=C/C=C/C=C/C=C/C=C/C=C/C=C/[C@H](O[C@@H]2O[C@H](C)[C@@H](O)[C@H](N)[C@@H]2O)C[C@@H]2O[C@](O)(C[C@@H](O)C[C@@H](O)[C@H](O)CC[C@@H](O)C[C@@H](O)CC(=O)O[C@H]1C)C[C@H](O)[C@H]2C(=O)O,Candida albicans,microbial growth,ATCC90028,,IC50,0.32 µg/mL
Cl.NCc1ccc(Oc2ccc(-c3noc(-c4ccc(O)cc4)n3)cc2)cc1,Enterococcus faecium,"microbial growth, broth dilution",,24 h,MIC,4 µg/mL
COc1cc(Nc2ncc3c(C)nc(-c4cccc(C(F)(F)F)c4)n3n2)cc(OC)c1OC,Trypanosoma brucei,parasite growth,,,EC50,158 nM
N#Cc1ccc(/C=C/c2nc3ccccc3c(=O)n2-c2cccc(CC(=O)O)c2)cc1,Enterococcus faecium,"microbial growth, broth dilution",NCTC7171,,MIC,> 128 µg/mL
O=C(O)c1cn(C2CC2)c2cc(N3CCNCC3)c(F)cc2c1=O,Mycobacterium intracellulare,"microbial growth, resazurin",ATCC23068,,IC50,0.48 µg/mL
Nc1nonc1-c1nc2cnccc2n1C1CCCCC1,Trypanosoma brucei,parasite growth,,,EC50,1260 nM
CS(=O)(=O)Nc1cccc(-n2c(/C=C/c3ccc(F)cc3)nc3ccccc3c2=O)c1,Enterococcus faecium,"microbial growth, broth dilution",NCTC7171,,MIC,> 128 µg/mL
